The record followed here is ChEMBL document CHEMBL3351887, “'Click' assembly of glycoclusters and discovery of a trehalose analogue that retards Aβ40 aggregation and inhibits Aβ40-induced neurotoxicity” (Bioorg Med Chem Lett, 2014).

Data set [1] deals with Amyloid-beta precursor protein (Homo sapiens) (UniProt P05067). Briefly: Inhibition of amyloid beta-40 aggregation (unknown origin) assessed as alpha-helix at 36 uM after 72 hrs by CD spectra analysis (reference value: 11 to 15%). The arrangement: scale not given: the % may be the effect or the level left. The method, boiled down: (§1)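 Low-molecular-weight Aβ40 was prepared by dissolving the peptide in dilute aqueous NaOH (pH 10.5–12) and diluting in phosphate buffer (pH 7.4). It was sonicated for 60 s and ultracentrifuged at 80,000 rpm for 90 min at 4 °C, and the supernatant was used. Compound and Aβ40 were incubated quiescently at pH 7.4 and 37 °C at molar ratios 1:5, 1:1 and 5:1. Secondary-structure fractions were read from CD spectra after 72 h.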
Sequence of Amyloid-beta precursor protein (Homo sapiens) (P05067 whole entry): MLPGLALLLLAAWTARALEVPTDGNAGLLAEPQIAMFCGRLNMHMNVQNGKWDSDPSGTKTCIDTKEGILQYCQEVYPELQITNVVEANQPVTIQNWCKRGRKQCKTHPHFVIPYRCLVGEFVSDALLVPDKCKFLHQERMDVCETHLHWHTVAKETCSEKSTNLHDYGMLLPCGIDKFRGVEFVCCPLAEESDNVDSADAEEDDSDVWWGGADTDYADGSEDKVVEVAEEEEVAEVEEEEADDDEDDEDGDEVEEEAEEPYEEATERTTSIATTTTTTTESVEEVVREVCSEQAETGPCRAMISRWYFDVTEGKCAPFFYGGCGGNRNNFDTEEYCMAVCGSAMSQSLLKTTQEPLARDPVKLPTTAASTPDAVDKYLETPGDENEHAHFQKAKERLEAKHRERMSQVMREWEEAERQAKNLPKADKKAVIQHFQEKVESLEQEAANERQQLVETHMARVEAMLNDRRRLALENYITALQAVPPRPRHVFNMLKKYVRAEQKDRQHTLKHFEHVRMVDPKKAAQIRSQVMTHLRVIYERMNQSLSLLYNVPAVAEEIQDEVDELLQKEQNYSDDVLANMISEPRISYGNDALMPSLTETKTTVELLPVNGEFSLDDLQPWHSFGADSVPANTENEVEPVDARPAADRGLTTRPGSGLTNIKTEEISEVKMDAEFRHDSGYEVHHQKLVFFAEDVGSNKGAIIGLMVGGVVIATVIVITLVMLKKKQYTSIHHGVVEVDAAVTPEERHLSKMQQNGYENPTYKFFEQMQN

The target is the same in data set [2]. Briefly: Inhibition of amyloid beta-40 aggregation (unknown origin) assessed as alpha-helix at 180 uM after 72 hrs by CD spectra analysis (reference value: 11 to 15%). More on the design: scale not given: the % may be the effect or the level left. The method, boiled down: as §1
Data set [3] shares this target. Briefly: Inhibition of amyloid beta-40 aggregation (unknown origin) assessed as alpha-helix at 900 uM after 72 hrs by CD spectra analysis (reference value: 11 to 15%). The arrangement: scale not given: the % may be the effect or the level left. The method, boiled down: as §1
Data set [4] has the same target. The experiment in a line: Inhibition of amyloid beta-40 aggregation (unknown origin) assessed as beta-sheet at 36 uM after 72 hrs by CD spectra analysis (reference value: 2 to 3%). The arrangement: scale not given: the % may be the effect or the level left. The method, boiled down: as §1
Data set [5] has the same target. Briefly: Inhibition of amyloid beta-40 aggregation (unknown origin) assessed as beta-sheet at 180 uM after 72 hrs by CD spectra analysis (reference value: 2 to 3%). The arrangement: scale not given: the % may be the effect or the level left. The method, boiled down: as §1
For data set [6] the target is unchanged. The experiment in a line: Inhibition of amyloid beta-40 aggregation (unknown origin) assessed as beta-sheet at 900 uM after 72 hrs by CD spectra analysis (reference value: 2 to 3%). The arrangement: scale not given: the % may be the effect or the level left. An outline of the steps: as §1
Data set [7] shares this target. The experiment in a line: Inhibition of amyloid beta-40 aggregation (unknown origin) assessed as beta-turns at 36 uM after 72 hrs by CD spectra analysis (reference value: 0%). The arrangement: scale not given: the % may be the effect or the level left. An outline of the steps: as §1
The target is the same in data set [8]. Briefly: Inhibition of amyloid beta-40 aggregation (unknown origin) assessed as beta-turns at 180 uM after 72 hrs by CD spectra analysis (reference value: 0%). More on the design: scale not given: the % may be the effect or the level left. An outline of the steps:
as §1

For data set [9] the target is unchanged. Briefly: Inhibition of amyloid beta-40 aggregation (unknown origin) assessed as beta-turns at 900 uM after 72 hrs by CD spectra analysis (reference value: 0%). The arrangement: scale not given: the % may be the effect or the level left. An outline of the steps: as §1
For data set [10] the target is unchanged. Briefly: Inhibition of amyloid beta-40 aggregation (unknown origin) assessed as unordered at 36 uM after 72 hrs by CD spectra analysis (reference value: 82 to 85%). More on the design: scale not given: the % may be the effect or the level left. An outline of the steps:
as §1

Data set [11] shares this target. The experiment in a line: Inhibition of amyloid beta-40 aggregation (unknown origin) assessed as unordered at 180 uM after 72 hrs by CD spectra analysis (reference value: 82 to 85%). The arrangement: scale not given: the % may be the effect or the level left. An outline of the steps:
as §1

For data set [12] the target is unchanged. Briefly: Inhibition of amyloid beta-40 aggregation (unknown origin) assessed as unordered at 900 uM after 72 hrs by CD spectra analysis (reference value: 82 to 85%). The arrangement: scale not given: the % may be the effect or the level left. An outline of the steps: as §1
Data set [13] is described as follows: Neuroprotective activity in C57BL/6 mouse primary cortical neurons assessed as reduction in amyloid beta-40-induced cell death at 240 uM pre-incubated with amyloid beta-40 for 6 hrs and measured after 48 hrs by trypan blue dye exclusion assay. More on the design: scale not given: the % may be the effect or the level left. Format: functional, Cerebral cortex neuron.

Data set [14] in a line: Neuroprotective activity in C57BL/6 mouse primary cortical neurons assessed as reduction in amyloid beta-40-induced cell death at 600 uM pre-incubated with amyloid beta-40 for 6 hrs and measured after 48 hrs by trypan blue dye exclusion assay. Format: functional, Cerebral cortex neuron. More on the design: scale not given: the % may be the effect or the level left.
In data set [15] the target is Amyloid-beta precursor protein (Homo sapiens) (UniProt P05067). Briefly: Inhibition of amyloid beta-40 aggregation (unknown origin) assessed as fibril width at 1800 uM for 7 days at pH 7.4 by transmission electron microscopy (reference value: 12.3 +/- 1.2 nanometer).
A short description of data set [16]: Toxicity in C57BL/6 mouse primary cortical neurons assessed as reduction in cell viability at 240 to 600 uM after 48 hrs by trypan blue dye exclusion assay. The settings on record: cerebral cortex neuron. Format: cell-based.
The target of data set [17] is Amyloid-beta precursor protein (Homo sapiens) (UniProt P05067). The experiment in a line: Inhibition of amyloid beta-40 aggregation (unknown origin) assessed as extension of lag phase of Abeta40 aggregation by ThT fluorescence assay. The method, boiled down:
(§2)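 Monomer-rich Aβ40 (35 µM, supernatant after NaOH dissolution, sonication and ultracentrifugation) was incubated with 10 nM–100 µM compound in 20 mM phosphate buffer pH 7.4 (I 0.15 M), with 20 µM ThT and 0.007% NaN3, quiescent at 37 °C. Fluorescence (ex 440, em 480 nm) was read every 5 min. Lag time came from an empirical sigmoidal nonlinear-regression fit; mean ± SE of four independent experiments.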

For data set [18] the target is unchanged. Briefly: Inhibition of amyloid beta-40 aggregation (unknown origin) assessed as extension of lag phase of Abeta40 aggregation at 100 uM by ThT fluorescence assay. More on the design: scale not given: the % may be the effect or the level left. An outline of the steps: as §2

Each structure is given as a SMILES string.

As to `OC[C@H]1O[C@H](O[C@H]2O[C@H](CO)[C@@H](O)[C@H](O)[C@H]2O)[C@H](O)[C@@H](O)[C@@H]1O` [TREHALOSE], the Activity in [1] was 19%; in data set [2], 26%; in [3], 18%; in data set [4] it was 36%; in data set [5], 36%; in data set [6], 36%. The Activity was determined as 30% in data set [7]; 33% in data set [8]; 29% in data set [9]; 15% in data set [10]; 5% in [11]; 17% in data set [12]. Also, the Activity is 39% in data set [13], 55% in data set [14], 11.8 nm in data set [15] and “Non-toxic” in data set [16].

On to `OC[C@H]1O[C@@H](n2cc(COCC(COCc3cn([C@@H]4O[C@H](CO)[C@@H](O)[C@H](O)[C@H]4O)nn3)(COCc3cn([C@@H]4O[C@H](CO)[C@@H](O)[C@H](O)[C@H]4O)nn3)COCC(COCc3cn([C@@H]4O[C@H](CO)[C@@H](O)[C@H](O)[C@H]4O)nn3)(COCc3cn([C@@H]4O[C@H](CO)[C@@H](O)[C@H](O)[C@H]4O)nn3)COCc3cn([C@@H]4O[C@H](CO)[C@@H](O)[C@H](O)[C@H]4O)nn3)nn2)[C@H](O)[C@@H](O)[C@@H]1O`, for which the inhibition result in data set [17] is “Dose-dependent effect”. For the same compound, the Activity in data set [18] was 28%.

For the compound `OC[C@H]1O[C@@H](n2cc(COCC(COCc3cn([C@@H]4O[C@H](CO)[C@H](O)[C@H](O)[C@H]4O)nn3)(COCc3cn([C@@H]4O[C@H](CO)[C@H](O)[C@H](O)[C@H]4O)nn3)COCC(COCc3cn([C@@H]4O[C@H](CO)[C@H](O)[C@H](O)[C@H]4O)nn3)(COCc3cn([C@@H]4O[C@H](CO)[C@H](O)[C@H](O)[C@H]4O)nn3)COCc3cn([C@@H]4O[C@H](CO)[C@H](O)[C@H](O)[C@H]4O)nn3)nn2)[C@H](O)[C@@H](O)[C@H]1O`, the inhibition result in [17] is “Dose-dependent effect”. Besides, the Activity in data set [18] was 28%.
